Assays:
[1] = system: Rattus norvegicus; test: Iron clearing efficiency in bile duct cannulated Sprague-Dawley rat assessed as clearance of iron in bile at 300 umol/kg, po measured at 3 hrs intervals for up to 48 hrs relative to control; format: functional
Outline: (§1)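 Non-iron-overloaded male Sprague-Dawley rats (400–450 g) with cannulated bile ducts received 300 µmol/kg po or sc. […] Bile was sampled every 3 h for up to 48 h and urine at 24 h intervals. ICE = (treated minus control iron excretion) / theoretical output (2:1 ligand:Fe) × 100 over 48 h. Mean ± SEM.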

[2] = system: Rattus norvegicus; test: Iron clearing efficiency in bile duct cannulated Sprague-Dawley rat assessed as clearance of iron in urine at 300 umol/kg, po measured at 3 hrs intervals for up to 48 hrs relative to control; format: functional
[3] = system: Sapajus apella; test: Iron clearing efficiency in bile duct cannulated Cebus apella assessed as clearance of iron in bile at 75 umol/kg, po measured at 3 hrs intervals for up to 48 hrs relative to control; format: functional
[4] = system: Sapajus apella; test: Iron clearing efficiency in bile duct cannulated Cebus apella assessed as clearance of iron in urine at 75 umol/kg, po […] relative to control; format: functional
[5] = system: Sapajus apella; test: Iron clearing efficiency in bile duct cannulated Cebus apella assessed as clearance of iron in feces at 150 umol/kg, po measured at 3 hrs intervals for up to 48 hrs relative to control; format: functional
[6] = system: Sapajus apella; test: Iron clearing efficiency in bile duct cannulated Cebus apella assessed as clearance of iron in urine at 150 umol/kg, po measured at 3 hrs intervals for up to 48 hrs relative to control; format: functional
[7] = system: Sapajus apella; test: Iron clearing efficiency in bile duct cannulated Cebus apella assessed as clearance of iron at 150 umol/kg, po measured at 3 hrs intervals for up to 48 hrs relative to control; format: functional
[8] = organism: Rattus norvegicus; test: Iron clearing efficiency in bile duct cannulated Sprague-Dawley rat assessed as […] for up to 48 hrs relative to control; format: functional, Urine
[9] = system: Sapajus apella; test: Iron clearing efficiency in bile duct cannulated Cebus apella assessed as clearance of iron in bile at 75 umol/kg, sc measured at 3 hrs intervals for up to 48 hrs relative to control; format: functional
[10] = system: Sapajus apella; test: Iron clearing efficiency in bile duct cannulated Cebus apella assessed as clearance of iron in urine at 75 umol/kg, sc […] relative to control; format: functional
[11] = system: Rattus norvegicus; test: Iron clearing efficiency in bile duct cannulated Sprague-Dawley rat assessed as clearance of iron in bile at 300 umol/kg, sc measured at 3 hrs intervals for up to 48 hrs relative to control; format: functional; outline: as §1
[12] = Performance ratio, ratio of iron clearing efficiency in […] at 75 umol/kg, po to iron clearing efficiency in bile duct cannulated Sprague-Dawley rat at 300 umol/kg, po; format: functional
Outline: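 Performance ratio = mean ICE in iron-overloaded Cebus apella (75 µmol/kg) divided by mean ICE in bile duct-cannulated rats (300 µmol/kg), by the same route.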

[13] = system: Rattus norvegicus; test: Iron clearing efficiency in bile duct cannulated Sprague-Dawley rat assessed as clearance of iron at 300 umol/kg, po measured at 3 hrs intervals for up to 48 hrs relative to control; format: functional; outline: as §1
[14] = system: Rattus norvegicus; test: Drug metabolism in Sprague-Dawley rat pancreas assessed as (S)-4'-(HO)-DADFT-PEAA level at 300 umol/kg, sc up to 8 hrs by HPLC analysis; format: ADME, organism-based; details: in vivo
Outline: (§2)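 Male Sprague-Dawley rats (250–350 g) got a single sc dose of the monosodium salt at 300 µmol/kg, n=3 per time point. They were killed with CO2 at 0.5, 1, 2, 4 and 8 h. Citrated cardiac-puncture blood was spun to plasma, and liver, kidney, heart and pancreas were frozen. Tissue was homogenized 1:1 in water, given a methanol rinse, held 30 min at −20 °C, centrifuged and filtered. Read-out was reversed-phase HPLC, UV 310 nm.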

[15] = system: Rattus norvegicus; test: Drug metabolism in Sprague-Dawley rat heart assessed as (S)-4'-(HO)-DADFT-PEAA level at 300 umol/kg, sc up to 8 hrs by HPLC analysis; format: ADME, organism-based; details: in vivo; outline: as §2
[16] = system: Rattus norvegicus; test: Drug metabolism in Sprague-Dawley rat liver assessed as (S)-4'-(HO)-DADFT-PEAA level at 300 umol/kg, sc up to 8 hrs by HPLC analysis; format: ADME, organism-based; details: in vivo; outline: as §2
[17] = system: Rattus norvegicus; test: Drug metabolism in Sprague-Dawley rat kidney assessed as (S)-4'-(HO)-DADFT-PEAA level at 300 umol/kg, sc up to 8 hrs by HPLC analysis; format: ADME, organism-based; details: in vivo; outline: as §2
[18] = system: Rattus norvegicus; test: Drug metabolism in Sprague-Dawley rat plasma assessed as (S)-4'-(HO)-DADFT-PEA level at 300 umol/kg, sc up to 8 hrs by HPLC analysis; format: ADME, organism-based; details: in vivo; outline: as §2
[19] = system: Rattus norvegicus; test: Drug metabolism in Sprague-Dawley rat pancreas assessed as (S)-4'-(HO)-DADFT-PEA level at 300 umol/kg, sc up to 8 hrs by HPLC analysis; format: ADME, organism-based; details: in vivo; outline: as §2
[20] = system: Rattus norvegicus; test: Drug metabolism in Sprague-Dawley rat plasma assessed as (S)-4'-(HO)-DADFT-PEAA level at 300 umol/kg, sc up to 8 hrs by HPLC analysis; format: ADME, organism-based; details: in vivo; outline: as §2
[21] = system: Rattus norvegicus; test: Drug metabolism in Sprague-Dawley rat liver assessed as (S)-4'-(HO)-DADFT level at 300 umol/kg, sc after 8 hrs; format: ADME, organism-based; details: in vivo
[22] = system: Rattus norvegicus; test: Drug metabolism in Sprague-Dawley rat heart assessed as (S)-4'-(HO)-DADFT-PEA level at 300 umol/kg, sc up to 8 hrs by HPLC analysis; format: ADME, organism-based; details: in vivo; outline: as §2
[23] = system: Sapajus apella; test: Iron clearing efficiency in […] Cebus apella assessed as clearance of iron in feces at 75 umol/kg, po […] relative to control; format: functional
Outline: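 Cebus apella monkeys (3.5–6.5 kg) were iron-overloaded with intravenous iron dextran to about 500 mg Fe/kg, reaching serum transferrin saturation of 70–80%. At least 60 days elapsed before use. Chelator was given at 75 µmol/kg po or sc, with the same animals dosed by both routes. Feces and urine were collected at 24 h intervals from 4 days before to 5 days after dosing, and iron was measured by flame absorption spectroscopy. ICE = 2-day post-drug output minus 4-day mean baseline, divided by theoretical output (2:1 ligand:Fe), as %. Mean ± SEM.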

[24] = Drug metabolism in Sprague-Dawley rat plasma assessed as parent compound level at 300 umol/kg, sc after 0.5 hrs by HPLC analysis; format: ADME, organism-based; details: read-out: Stability
Outline: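 Rats (male Sprague-Dawley, 250–350 g) were dosed sc once with the monosodium salt, 300 µmol/kg, three animals per time point up to 8 h. Plasma came from citrated cardiac blood; liver was frozen after CO2 euthanasia. Parent and metabolites were quantified by HPLC with UV at 310 nm against linear calibration curves (detection limit 0.25 µM, linear 1–1000 µM). Data are means.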

[25] = system: Rattus norvegicus; test: Drug metabolism in Sprague-Dawley rat kidney assessed as (S)-4'-(HO)-DADFT-PEA level at 300 umol/kg, sc up to 8 hrs by HPLC analysis; format: ADME, organism-based; details: in vivo; outline: as §2
[26] = system: Rattus norvegicus; test: Drug metabolism in Sprague-Dawley rat liver assessed as (S)-4'-(HO)-DADFT-PEA level at 300 umol/kg, sc up to 8 hrs by HPLC analysis; format: ADME, organism-based; details: in vivo; outline: as §2
[27] = system: Rattus norvegicus; test: Drug metabolism in Sprague-Dawley rat plasma assessed as (S)-4'-(HO)-DADFT-PEAA level at 300 umol/kg, sc after 8 hrs by HPLC analysis; format: ADME, organism-based; details: in vivo; outline: as §2
[28] = system: Rattus norvegicus; test: Iron clearing efficiency in bile duct cannulated Sprague-Dawley rat assessed as clearance of iron in urine at 150 umol/kg, sc measured at 3 hrs intervals for up to 48 hrs relative to control; format: functional
[29] = system: Sapajus apella; test: Iron clearing efficiency in bile duct cannulated Cebus apella assessed as clearance of iron in urine at 150 umol/kg, sc measured at 3 hrs intervals for up to 48 hrs relative to control; format: functional
[30] = system: Rattus norvegicus; test: Iron clearing efficiency in bile duct cannulated Sprague-Dawley rat assessed as clearance of iron at 150 umol/kg, sc measured at 3 hrs intervals for up to 48 hrs relative to control
[31] = system: Sapajus apella; test: Iron clearing efficiency in bile duct cannulated Cebus apella assessed as clearance of iron in feces at 150 umol/kg, sc measured at 3 hrs intervals for up to 48 hrs relative to control; format: functional

What does the source list for C[C@]1(C(=O)O)CSC(c2ccc(OCCCCCC(=O)O)cc2O)=N1?
Activity [1]: 94%; Activity [2]: 6%; Activity [3]: 82%; Activity [4]: 18%

With COCCOCCOCCOc1cccc(C2=N[C@@](C)(C(=O)O)CS2)c1O [DEFERITAZOLE] as the compound, how does the Activity [5] read?
Its Activity is 95%.

And the Activity [6]?
The Activity was 5%.

And the Activity [7]?
The Activity was 23%.

Which Activity [8] does the source give for C[C@]1(C(=O)[O-])CSC(c2ccc(OCCOCC(=O)O)cc2O)=N1.[Na+] here?
The Activity was 1%.

What about the Activity [9] of the same compound?
The Activity was 84%.

What about the Activity [10] of the same compound?
The Activity was 16%.

What about the Activity [11] of the same compound?
Its Activity is 99%.

What does the source list for C[C@]1(C(=O)O)CSC(c2cccc(O)c2O)=N1?
Activity [5]: 83%; Activity [6]: 17%; Activity [7]: 23.1%

Which results are given for C[C@]1(C(=O)[O-])CSC(c2ccc(OCCCCCC(=O)O)cc2O)=N1.[Na+]?
Activity [8]: 4%; Activity [9]: 69%; Activity [10]: 31%; Activity [11]: 96%; Ratio [12]: 1.2

With C[C@]1(C(=O)O)CSC(c2ccc(OCCOCC(=O)O)cc2O)=N1 as the compound, how does the Activity [1] read?
The Activity was 100%.

And the Activity [2]?
The Activity was 0%.

And the Activity [3]?
The Activity was 51%.

And the Activity [4]?
The Activity was 49%.

Which Activity [4] does the source give for COCCOCCOc1ccc(C2=N[C@@](C)(C(=O)[O-])CS2)c(O)c1.[Na+] here?
Its Activity is 17%.

With COCCOCCOCCOc1ccc(C2=N[C@@](C)(C(=O)O)CS2)c(O)c1 as the compound, how does the Activity [13] read?
Its Activity is 5.5%.

Which Activity [1] does the source give for C[C@]1(C(=O)O)CSC(c2ccc(OCC(=O)O)cc2O)=N1 here?
The Activity was 89%.

And the Activity [2]?
Its Activity is 11%.

What about the Activity [3] of the same compound?
Its Activity is 60%.

And the Activity [4]?
The Activity was 40%.

For COc1ccc(C2=N[C@@](C)(C(=O)O)CS2)c(O)c1, which Activity [13] is on record?
The Activity was 6.6%.

With C[C@]1(C(=O)O)CSC(c2ccc(OCCCC(=O)O)cc2O)=N1 as the compound, how does the Activity [1] read?
The Activity was 89%.

What about the Activity [2] of the same compound?
The Activity was 11%.

And the Activity [3]?
Its Activity is 97%.

And the Activity [4]?
Its Activity is 3%.

With COCCOCCOc1ccc(C2=N[C@@](C)(C(=O)O)CS2)c(O)c1 [SP-420] as the compound, how does the Activity [1] read?
Its Activity is 97%.

What about the Drug metabolism [14] of the same compound?
Its Drug metabolism is “metabolite_notdetected”.

And the Drug metabolism [15]?
The Drug metabolism was “metabolite_notdetected”.

And the Drug metabolism [16]?
The Drug metabolism was “metabolite_notdetected”.

And the Drug metabolism [17]?
Its Drug metabolism is “metabolite_notdetected”.

And the Drug metabolism [18]?
The Drug metabolism was “metabolite_detected”.

What about the Activity [2] of the same compound?
The Activity was 3%.

And the Drug metabolism [19]?
Its Drug metabolism is “metabolite_detected”.

What about the Drug metabolism [20] of the same compound?
Its Drug metabolism is “metabolite_notdetected”.

What about the Drug metabolism [21] of the same compound?
The Drug metabolism was “metabolite_notdetected”.

What about the Drug metabolism [22] of the same compound?
The Drug metabolism was “metabolite_detected”.

And the Activity [23]?
Its Activity is 93%.

And the remaining at 0.5 h [24]?
The remaining at 0.5 h was 95%.

And the Drug metabolism [25]?
Its Drug metabolism is “metabolite_detected”.

What about the Drug metabolism [26] of the same compound?
The Drug metabolism was “metabolite_detected”.

For COCCCCCCOc1ccc(C2=N[C@@](C)(C(=O)O)CS2)c(O)c1, which Activity [1] is on record?
The Activity was 99%.

And the Activity [2]?
The Activity was 1%.

Which results are given for C[C@]1(C(=O)O)CSC(c2ccc(OCCOCCO)cc2O)=N1?
Activity [1]: 98%; Drug metabolism [14]: metabolite_detected; Drug metabolism [15]: metabolite_detected; Drug metabolism [17]: metabolite_detected; Activity [2]: 2%; Drug metabolism [27]: metabolite_notdetected; Activity [3]: 54%; Activity [4]: 46%

Which Activity [28] does the source give for CC(=O)N(O)CCCCCNC(=O)CCC(=O)N(O)CCCCCNC(=O)CCC(=O)N(O)CCCCCN [DEFEROXAMINE] here?
The Activity was 26%.

And the Activity [29]?
The Activity was 55%.

What about the Activity [30] of the same compound?
Its Activity is 74%.

And the Activity [31]?
Its Activity is 45%.

What does the source list for C[C@]1(C(=O)[O-])CSC(c2ccc(OCCCC(=O)O)cc2O)=N1.[Na+]?
Activity [8]: 5%; Activity [9]: 78%; Activity [10]: 22%; Activity [11]: 95%

Which Activity [9] does the source give for C[C@]1(C(=O)[O-])CSC(c2ccc(OCC(=O)O)cc2O)=N1.[Na+] here?
Its Activity is 53%.

What about the Activity [10] of the same compound?
The Activity was 47%.

And the Activity [11]?
Its Activity is 94%.

Source: ChEMBL document CHEMBL3608261, “Metabolically programmed iron chelators” (Bioorg Med Chem, 2015)
